Measured values published in ChEMBL document CHEMBL1157608, “The discovery of 4-{1-[({2,5-dimethyl-4-[4-(trifluoromethyl)benzyl]-3-thienyl}carbonyl)amino]cyclopropyl}benzoic acid (MK-2894), a potent and selective prostaglandin E2 subtype 4 receptor antagonist” (J Med Chem, 2010).

What was measured:
[1] = target: T1, Prostaglandin E2 receptor EP4 subtype (Homo sapiens, UniProt P35408); assay: Displacement of [3H]PGE2 from human EP4 receptor expressed in HEK293-EBNA cells by scintillation counting; assay type: cell-based
T1 sequence (P35408 whole entry): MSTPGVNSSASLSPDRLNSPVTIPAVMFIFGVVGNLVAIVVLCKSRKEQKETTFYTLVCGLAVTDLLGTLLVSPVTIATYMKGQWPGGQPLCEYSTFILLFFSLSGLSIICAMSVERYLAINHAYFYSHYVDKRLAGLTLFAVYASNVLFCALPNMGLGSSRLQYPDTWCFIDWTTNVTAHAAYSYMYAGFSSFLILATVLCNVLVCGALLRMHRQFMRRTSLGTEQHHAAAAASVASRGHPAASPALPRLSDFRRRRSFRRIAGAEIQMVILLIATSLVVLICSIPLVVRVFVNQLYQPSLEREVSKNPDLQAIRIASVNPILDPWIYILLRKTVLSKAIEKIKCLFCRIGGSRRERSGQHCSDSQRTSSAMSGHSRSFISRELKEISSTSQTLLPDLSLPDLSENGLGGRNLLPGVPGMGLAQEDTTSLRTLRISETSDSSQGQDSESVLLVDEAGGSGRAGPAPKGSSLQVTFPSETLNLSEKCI
How it was run: (§1)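 Radioligand binding on membranes from HEK 293(EBNA) clonal lines overexpressing each prostanoid receptor, using the respective 3H-prostaglandin or thromboxane ligand; EP4 binding also run with 10% human serum; Ki as means of at least three experiments (rEP2, rEP3 n = 1).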

[2] = target: T2, Prostaglandin E2 receptor EP1 subtype (Homo sapiens, UniProt P34995); assay: Displacement of [3H]PGE2 from human EP1 receptor expressed in HEK293-EBNA cells by scintillation counting; assay type: cell-based; how it was run: as §1
T2 sequence (P34995 whole entry): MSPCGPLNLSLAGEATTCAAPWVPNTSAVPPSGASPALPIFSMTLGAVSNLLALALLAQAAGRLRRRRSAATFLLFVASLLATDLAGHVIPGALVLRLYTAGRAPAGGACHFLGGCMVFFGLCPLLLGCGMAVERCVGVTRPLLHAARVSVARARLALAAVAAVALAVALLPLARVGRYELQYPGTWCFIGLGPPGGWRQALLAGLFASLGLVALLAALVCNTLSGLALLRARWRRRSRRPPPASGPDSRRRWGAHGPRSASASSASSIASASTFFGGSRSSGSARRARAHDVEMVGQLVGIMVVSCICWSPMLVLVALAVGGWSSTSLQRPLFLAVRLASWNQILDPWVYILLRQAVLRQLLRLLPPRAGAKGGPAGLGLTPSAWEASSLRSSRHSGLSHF

[3] = target: T3, Prostaglandin D2 receptor (Homo sapiens, UniProt Q13258); assay: Displacement of [3H]PGD2 from human DP1 receptor expressed in HEK293-EBNA cells by scintillation counting; assay type: cell-based; how it was run: as §1
T3 sequence (Q13258 whole entry): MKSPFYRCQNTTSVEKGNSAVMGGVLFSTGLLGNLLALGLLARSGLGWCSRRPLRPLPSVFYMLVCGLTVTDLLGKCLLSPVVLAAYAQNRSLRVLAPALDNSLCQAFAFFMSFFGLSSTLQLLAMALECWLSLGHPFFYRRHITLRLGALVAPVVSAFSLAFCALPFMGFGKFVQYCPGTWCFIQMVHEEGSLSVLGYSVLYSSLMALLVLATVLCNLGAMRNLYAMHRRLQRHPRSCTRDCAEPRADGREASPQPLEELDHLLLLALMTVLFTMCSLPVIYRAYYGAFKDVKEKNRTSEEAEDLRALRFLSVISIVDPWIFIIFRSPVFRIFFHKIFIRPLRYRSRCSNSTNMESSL

[4] = target: T4, Prostaglandin D2 receptor 2 (Homo sapiens, UniProt Q9Y5Y4); assay: Displacement of [3H]PGD2 from human DP2 receptor expressed in HEK293-EBNA cells by scintillation counting; assay type: cell-based; how it was run: as §1
T4 sequence (Q9Y5Y4 whole entry): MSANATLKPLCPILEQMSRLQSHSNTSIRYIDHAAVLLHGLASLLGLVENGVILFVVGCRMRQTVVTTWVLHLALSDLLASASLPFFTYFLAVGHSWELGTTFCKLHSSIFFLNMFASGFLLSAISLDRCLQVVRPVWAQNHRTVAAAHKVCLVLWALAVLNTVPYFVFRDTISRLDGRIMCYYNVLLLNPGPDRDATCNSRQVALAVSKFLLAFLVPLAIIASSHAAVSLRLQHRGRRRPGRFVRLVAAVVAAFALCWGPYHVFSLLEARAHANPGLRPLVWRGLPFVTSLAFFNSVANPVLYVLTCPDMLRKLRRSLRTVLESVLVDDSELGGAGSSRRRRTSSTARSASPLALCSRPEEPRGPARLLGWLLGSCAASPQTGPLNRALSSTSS

[5] = target: Prostaglandin F2-alpha receptor (Homo sapiens, UniProt P43088); assay: Displacement of [3H]PGF2alpha from human FP receptor expressed in HEK293-EBNA cells by scintillation counting; assay type: cell-based; how it was run: as §1
Prostaglandin F2-alpha receptor, sequence (P43088 whole entry): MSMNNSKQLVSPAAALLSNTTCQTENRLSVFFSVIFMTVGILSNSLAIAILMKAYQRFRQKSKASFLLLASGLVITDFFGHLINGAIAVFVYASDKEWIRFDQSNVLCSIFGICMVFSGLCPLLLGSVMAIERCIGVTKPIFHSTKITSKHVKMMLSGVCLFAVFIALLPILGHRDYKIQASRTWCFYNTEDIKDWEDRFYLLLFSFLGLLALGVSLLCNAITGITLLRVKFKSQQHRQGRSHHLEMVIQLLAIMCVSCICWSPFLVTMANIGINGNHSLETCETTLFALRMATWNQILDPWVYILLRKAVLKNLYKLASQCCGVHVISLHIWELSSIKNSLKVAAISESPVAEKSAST

[6] = target: Prostaglandin E2 receptor EP4 subtype (Rattus norvegicus, UniProt P43114); assay: Displacement of [3H]PGE2 from rat EP4 receptor expressed in HEK293-EBNA cells by scintillation counting; assay type: cell-based; how it was run: as §1
Prostaglandin E2 receptor EP4 subtype (Rattus norvegicus, UniProt P43114), sequence (P43114 whole entry): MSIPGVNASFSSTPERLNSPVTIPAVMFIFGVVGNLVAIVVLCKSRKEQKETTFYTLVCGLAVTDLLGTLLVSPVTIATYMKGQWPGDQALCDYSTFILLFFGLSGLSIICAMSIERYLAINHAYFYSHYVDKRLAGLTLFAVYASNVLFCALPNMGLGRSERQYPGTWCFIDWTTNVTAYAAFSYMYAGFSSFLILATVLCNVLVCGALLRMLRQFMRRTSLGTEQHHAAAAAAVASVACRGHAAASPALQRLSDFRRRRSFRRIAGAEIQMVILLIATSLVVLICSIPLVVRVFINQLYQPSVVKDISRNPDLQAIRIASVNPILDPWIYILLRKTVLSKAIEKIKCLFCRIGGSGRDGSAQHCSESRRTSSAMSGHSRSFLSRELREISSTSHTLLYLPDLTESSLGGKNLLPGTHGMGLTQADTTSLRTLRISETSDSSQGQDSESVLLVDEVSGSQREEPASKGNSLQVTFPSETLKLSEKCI

[7] = target: Prostaglandin E2 receptor EP2 subtype (Rattus norvegicus, UniProt Q62928); assay: Displacement of [3H]PGE2 from rat EP2 receptor expressed in HEK293-EBNA cells by scintillation counting; assay type: cell-based; how it was run: as §1
Prostaglandin E2 receptor EP2 subtype, sequence (Q62928 whole entry): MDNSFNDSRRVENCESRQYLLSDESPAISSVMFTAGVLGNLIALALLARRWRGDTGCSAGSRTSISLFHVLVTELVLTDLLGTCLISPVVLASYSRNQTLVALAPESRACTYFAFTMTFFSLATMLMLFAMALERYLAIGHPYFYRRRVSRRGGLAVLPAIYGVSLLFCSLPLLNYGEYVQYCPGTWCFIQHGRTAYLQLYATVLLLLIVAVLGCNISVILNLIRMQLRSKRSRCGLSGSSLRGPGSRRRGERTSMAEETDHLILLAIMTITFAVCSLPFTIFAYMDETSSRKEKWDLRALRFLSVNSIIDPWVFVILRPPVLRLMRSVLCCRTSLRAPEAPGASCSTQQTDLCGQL

[8] = target: T1, Prostaglandin E2 receptor EP4 subtype; assay: Antagonist activity at human EP4 receptor expressed in HEK293 cells assessed as inhibition of PGE2-induced cAMP accumulation by scintillation proximity assay in presence of 10% human serum; assay type: functional, cell-based
How it was run: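 Functional EP4 assay in the same HEK 293(EBNA) clonal line overexpressing human EP4; inhibition of PGE2-induced cAMP accumulation, run in presence of 10% human serum to gauge serum protein binding; IC50 values are means of at least three experiments.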

[9] = target: T1, Prostaglandin E2 receptor EP4 subtype; assay: Activity at EP4 receptor in human whole blood assessed as blockade of inhibition of TNF-alpha-induced IP10 release; assay type: functional, tissue-based
How it was run: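 Human whole blood; TNF-alpha-stimulated IP-10 release, suppressed by the selective EP4 agonist L-902688 (used in place of PGE2); antagonism measured as reversal of that suppression; IC50.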

Rattus norvegicus = assay: Analgesic activity in po dosed Sprague-Dawley rat assessed as inhibition of carrageenan-induced mechanical hyperalgesia
[10] = Oral bioavailability in Sprague-Dawley rat at 20 mg/kg; assay type: ADME, organism-based; settings: in vivo
How it was run: (§2)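 Overnight-fasted animals dosed po in 0.5% methocel or iv in 60% PEG 200; plasma from serial blood samples stored at -10 °C, protein-precipitated with equal volume acetonitrile/0.1% formic acid, analysed by LC/MS/MS with internal standard against spiked blank-plasma standards; Cmax from po data, half-life from iv data.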

[11] = Cmax in Sprague-Dawley rat at 20 mg/kg, po; assay type: ADME, organism-based; parameters: dose 20 mg/kg, route oral; settings: in vivo; how it was run: as §2
[12] = Plasma clearance in Sprague-Dawley rat at 20 mg/kg, po and 5 mg/kg, iv; assay type: ADME, organism-based; how it was run: as §2
[13] = Oral bioavailability in C57BL/6 mouse at 20 mg/kg; assay type: ADME, organism-based; settings: in vivo; how it was run: as §2
[14] = Plasma clearance in C57BL/6 mouse at 20 mg/kg, po and 5 mg/kg, iv; assay type: ADME, organism-based; how it was run: as §2
[15] = Oral bioavailability in Beagle dog at 5 mg/kg; assay type: ADME, organism-based, Canis lupus familiaris; settings: in vivo; how it was run: as §2
[16] = Cmax in Beagle dog at 5 mg/kg, po; assay type: ADME, organism-based, Canis lupus familiaris; parameters: dose 5 mg/kg, route oral; settings: in vivo; how it was run: as §2
[17] = Half life in Beagle dog at 1 mg/kg, iv; assay type: ADME, organism-based, Canis lupus familiaris; parameters: dose 1 mg/kg, route intravenous; settings: in vivo; how it was run: as §2
[18] = Plasma clearance in Beagle dog at 5 mg/kg, po and 1 mg/kg, iv; assay type: ADME, organism-based, Canis lupus familiaris; how it was run: as §2
[19] = Oral bioavailability in cynomolgus monkey at 5 mg/kg; assay type: ADME, organism-based, Macaca fascicularis; settings: in vivo; how it was run: as §2
[20] = Cmax bioavailability in cynomolgus monkey at 5 mg/kg, po; assay type: ADME, organism-based, Macaca fascicularis; parameters: dose 5 mg/kg, route oral; settings: in vivo; how it was run: as §2
Cynomolgus monkey = assay: Half life bioavailability in cynomolgus monkey at 1 mg/kg, iv; assay type: ADME, organism-based, Macaca fascicularis; settings: in vivo; how it was run: as §2

Ki [1]: 0.00056 µM
Ki [2]: > 5.6 µM
Ki [3]: > 3.9 µM
Ki [4]: > 21 µM
Ki [5]: > 24 µM
Ki [6]: 0.0007 µM
Ki [7]: 7.2 µM
IC50 [8]: 0.0029 µM
IC50 [9]: 0.011 µM
EC50 (Rattus norvegicus): 0.25 µM
bioavailability [10]: 29%
Cmax [11]: 4.5 µM
clearance [12]: 9.2 mL/min/kg
bioavailability [13]: 21%
clearance [14]: 23 mL/min/kg
bioavailability [15]: 32%
Cmax [16]: 3.3 µM
half-life [17]: 8.8 h
clearance [18]: 3.2 mL/min/kg
bioavailability [19]: 18%
Cmax [20]: 0.05 µM
t1/2 (Cynomolgus monkey): 19 h
Compound: Cc1sc(C)c(C(=O)NC2(c3ccc(C(=O)O)cc3)CC2)c1Cc1ccc(C(F)(F)F)cc1
ED50 (Rattus norvegicus; po): 0.36 mg/kg
